One assay has as its system HeLa. Nature of the assay: Cytotoxicity against human HeLa cells assessed as reduction in cell viability incubated for 96 hrs by MTT assay. The assay is classed as functional, cell-based. The method in brief:
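HeLa monolayers kept in DMEM with 10% v/v FBS and 2 mM L-glutamine at 37 °C under humidified 5% CO2. Cells were seeded at 5000–20 000 per well and preincubated 24 h. Compound was added in triplicate, with doxorubicin as positive control. After 96 h continuous exposure, viability was read by MTT absorbance at 570 nm. IC50 came from dose–response analysis.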
In general terms: Formazan colour is commonly taken as a measure of viable cells.

For a further assay, the system named is MDA-MB-231. Description: Cytotoxicity against human MDA-MB-231 cells assessed as reduction in cell viability incubated for 96 hrs by MTT assay. The format is functional, cell-based. To be noted: MDA-MB-231, 96 h. The gist of the method: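 Triple-negative breast line MDA MB231 was grown as monolayer at 37 °C under humidified 5% CO2 and plated at 5000–20 000 cells/well depending on line. After 24 h, compound was added in triplicate, with doxorubicin as positive control. Cells were exposed continuously for 96 h, then MTT colorimetry read at 570 nm. IC50 came from dose–response fitting.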

In the next assay the test system is MIA PaCa-2. Description: Cytotoxicity against human MIAPaCa2 cells assessed as reduction in cell viability incubated for 96 hrs by MTT assay. The assay is classed as functional, cell-based. To be noted: MIA PaCa-2, 96 h. The gist of the method: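 Pancreatic adenocarcinoma MIA PaCa2 cells were cultured in DMEM plus 2 mM L-glutamine and 10% FBS at 37 °C, 5% CO2. Cells were seeded at 5000–20 000 per well and rested 24 h, then dosed in triplicate for 96 h continuous exposure, with doxorubicin as positive control. Read-out was MTT absorbance at 570 nm; IC50 was derived by dose–response analysis.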

The test system of a further assay is NCI-H1975. Description: Cytotoxicity against human NCI-H1975 cells assessed as reduction in cell viability incubated for 96 hrs by MTT assay. The assay is classed as functional, cell-based. To be noted: NCI-H1975, 96 h. The gist of the method:
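NSCLC NCI H1975 cells were maintained in RPMI 1640 with 10% v/v FBS and 1% penicillin–streptomycin at 37 °C, humidified 5% CO2. Cells were seeded at 5000–20 000 per well, given 24 h, then dosed in triplicate for 96 h with doxorubicin as positive control. Viability was measured by MTT at 570 nm, and IC50 was obtained from dose–response curves.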

The next assay relates to WI-38. Description: Cytotoxicity against human WI38 cells assessed as reduction in cell viability incubated for 96 hrs by MTT assay. The assay is classed as cell-based. The note with it: WI-38, 96 h. The gist of the method:
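WI 38 cells were grown in DMEM with 2 mM L-glutamine, 1× nonessential amino acids, 1% penicillin–streptomycin and 15% FBS at 37 °C, 5% CO2. Cells were plated at 5000–20 000 per well, then 24 h later dosed in triplicate and exposed continuously for 96 h. Read-out was MTT absorbance at 570 nm, with IC50 from dose–response analysis.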

A word on the IC50: it is the concentration needed to halve the response being measured.

Regarding `COc1cccc2c1C(=O)c1c(O)c3c(c(O)c1C2=O)C[C@@](O)(C(=O)CO)C[C@@H]3O[C@H]1C[C@H](N)[C@H](O)[C@H](C)O1` [DOXORUBICIN], the IC50 was 50 nM in the assay with HeLa; 70 nM in the assay with MDA-MB-231; 40 nM in the assay on MIA PaCa-2; 30 nM in the assay on NCI-H1975; 0.35 µM in the assay on WI-38.
For `COc1c(O)cc(O)c2c1C(=O)c1cc(C)ncc1C2=O`, in that order: 710 nM, 730 nM, 640 nM, 340 nM and 6.42 µM.
For `COc1cc(O)cc2c1C(=O)c1cnc(C)cc1C2=O`, in that order: 960 nM, 1510 nM, 980 nM, 610 nM and 5.84 µM.
Turning to `COc1cc(O)c2c(c1)C(=O)C1=C(COC(C)(O)C1)C2=O` (stereo not given), the IC50 in the assay with HeLa was found to be 10300 nM; with MDA-MB-231 it was 30700 nM; in the assay with MIA PaCa-2 it was 20500 nM; in the assay with NCI-H1975, 27700 nM; in the assay with WI-38, 54.3 µM.

(Values after ChEMBL document CHEMBL4177531, “Cytotoxic Naphthoquinone and Azaanthraquinone Derivatives from an Endophytic Fusarium solani” (J Nat Prod, 2017).)
